pIC50: −log10 of the molar value. ≈ marks a conversion by molar mass, not a printed value. Calls of active or inactive are those of the source. The calls are words filed in the database; no cut-off is given here.
Assays:
[1] = Inhibition of chymotryptic-like activity of human 20S proteasome using Suc-LLVY-AMC as substrate measured every min over 30 mins by fluorescence assay
[2] = Inhibition of NFkappaB-mediated gene transcription in human HeLa cells after 1 hr by Dual-Glo luciferase reporter assay; format: cell-based
[3] = Inhibition of 20S proteasome (unknown origin); parameters: species or system Homo sapiens
THP-1 [4] = assay: Cytotoxicity against wild type human THP1 cells assessed as cell viability at 0.5 uM after 72 hrs by MTS assay relative to vehicle-treated control; conditions: THP-1, 72 h, read-out: Activity
THP-1 [5] = assay: cells; conditions: Homo sapiens, THP-1, 72 h, read-out: Activity
THP-1 [6] = assay: Cytotoxicity against bortezomib-resistant human THP1 cells assessed as cell viability at 10 uM after 72 hrs by MTS assay relative to vehicle-treated control; format: functional; conditions: for viability at 10 µM: THP-1, 72 h, read-out: Activity
Outline: (§1)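 THP-1 cells in RPMI-1640 with 10% FBS, penicillin/streptomycin, 1 mM sodium pyruvate and 0.2 mM L-glutamine at 37°C, 5% CO2. […] Compound in DMSO, final 10 μM, 0.5% DMSO, 72 h. MTS (CellTiter 96 AQueous One) read at 490 nm, background-subtracted, as % of vehicle.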

THP-1 [7] = assay: Cytotoxicity against wild type human THP1 cells assessed as cell viability at 10 uM after 72 hrs by MTS assay relative to vehicle-treated control; format: functional; conditions: THP-1, 72 h, read-out: Activity; outline: as §1
[8] = Solubility of the compound in dextrose-water solution at pH 6.5 after 5 mins; format: physicochemical; conditions: buffer, pH 6.5, 5 min
Outline: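 1 mL of 5% dextrose in water is brought to pH 6.5 with 3 μl 2 N HCl. Solid is added in 0.5 mg portions, then 0.1 mg near saturation. Each addition is vortexed 40 s and sonicated 30 s at 37.5°C, then held 5 min at 37.5°C and judged visually.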

Homo sapiens [9] = species on record: Homo sapiens; assay: Non-competitive inhibition of chymotryptic-like activity of human 20S proteasome using Suc-LLVY-AMC as substrate at 1.25 to 5 uM
Outline: (§2)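 Kinetics: purified human 20S proteasome with vehicle or inhibitor at 1.25, 2.5 or 5 μM across varying Suc-LLVY-AMC concentrations. Velocity is followed by AMC fluorescence as in the activity assay. Vmax and Km come from Michaelis-Menten fits with a Lineweaver-Burk plot.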

Homo sapiens [10] = species on record: Homo sapiens; assay: Non-competitive inhibition of chymotryptic-like activity of human 20S proteasome using Suc-LLVY-AMC as substrate; outline: as §2

SMILES	pIC50 [1]	other results
CCOC(=O)[C@]1(c2ccccc2)N=C(c2ccc(OC)cc2)N(Cc2ccccc2)[C@@H]1c1ccc(NC(=N)N)cc1 (racemic)	6.20	
O=C(OCCO)[C@]1(c2ccccc2)N=C(c2ccccc2)N(Cc2ccccc2)[C@@H]1c1ccccc1 (racemic)	5.49	pIC50 [2]: 4.96
CCOC(=O)[C@]1(c2ccccc2)N=C(c2ccccc2)N(Cc2ccccc2)[C@@H]1c1ccc(N)cc1	5.45	
CCOC(=O)[C@]1(c2ccccc2)N=C(c2ccccc2)N(Cc2ccco2)[C@@H]1c1ccccc1	5.15	
CC(C)C[C@H](NC(=O)[C@H](Cc1ccccc1)NC(=O)c1cnccn1)B(O)O [BORTEZOMIB]		pIC50 [3]: 8.30; viability at 0.5 µM (THP-1 [4]): < 5%; viability at 0.5 µM (THP-1 [5]): 68%
CCOC(=O)[C@]1(c2ccccc2)N=C(c2ccc(OC)cc2)N(Cc2ccccc2)[C@@H]1c1ccc(NCC2CCCCC2)cc1 (racemic)	6.89	viability at 10 µM (THP-1 [6]): 5%; viability at 10 µM (THP-1 [7]): 4%
CCOC(=O)[C@]1(c2ccccc2)N=C(c2ccccc2)N(Cc2ccc(Br)cc2)[C@@H]1c1ccccc1	5.72	solubility [8]: < 500 µg/mL
CCOC(=O)[C@]1(c2ccccc2)N=C(c2ccc(OC)cc2)N(Cc2ccccc2)[C@@H]1c1ccc(NCc2ccccc2)cc1 (racemic)		viability at 10 µM (THP-1 [6]): 19%; viability at 10 µM (THP-1 [7]): 4%; inhibition (Homo sapiens [9]): Active
COC(=O)[C@]1(c2ccccc2)N=C(c2ccccc2)N(Cc2ccccc2)[C@@H]1c1ccccc1	5.27	pIC50 [2]: 5.12
CCOC(=O)[C@]1(c2ccccc2)N=C(c2ccc(OC)cc2)N(Cc2ccccc2)[C@@H]1c1ccc(N)cc1 (racemic)	5.71	viability at 10 µM (THP-1 [6]): 98%; viability at 10 µM (THP-1 [7]): 44%
CCOC(=O)[C@]1(c2ccccc2)N=C(c2ccc(OC)cc2)N(Cc2ccccc2)[C@@H]1c1ccc(NC(C)=O)cc1 (racemic)	5.66	
CCOC(=O)[C@]1(c2ccccc2)N=C(c2ccccc2)N(Cc2ccc(OC)cc2)[C@@H]1c1ccccc1	5.56	
c1ccc(Cn2c(-c3ccccc3)nc(-c3ccccc3)c2-c2ccccc2)cc1	< 5.00	pIC50 [2]: < 5.00
CCOC(=O)[C@]1(c2ccccc2)N=C(c2ccccc2)N(Cc2ccccc2)[C@@H]1c1ccc([N+](=O)[O-])cc1	5.17	
CCOC(=O)[C@]1(c2ccccc2)N=C(c2ccccc2)N(Cc2ccccc2)[C@@H]1c1ccc(C(F)(F)F)cc1	5.32	
CCOC(=O)[C@]1(c2ccccc2)N=C(c2ccccc2)N(C(C)=O)[C@@H]1c1ccccc1	< 5.00	
CCOC(=O)[C@]1(c2ccccc2)N=C(c2ccccc2)N(Cc2ccccc2)[C@@H]1c1ccc(Cl)cc1	5.65	
CCOC(=O)[C@]1(c2ccccc2)N=C(c2ccccc2)N(C(=O)c2ccccc2)[C@@H]1c1ccccc1	< 5.00	
CCOC(=O)[C@]1(c2ccccc2)N=C(c2ccc(OC)cc2)N(Cc2ccccc2)[C@@H]1c1ccc(NS(=O)(=O)c2ccc(OC)cc2OC)cc1 (racemic)	6.28	
CCOC(=O)[C@]1(c2ccccc2)N=C(c2ccccc2)N(Cc2ccccc2)[C@@H]1c1ccc(S(C)(=O)=O)cc1 (racemic)	< 5.00	
CCOC(=O)[C@]1(c2ccccc2)N=C(c2ccc(OC)cc2)N(Cc2ccccc2)[C@@H]1c1ccccc1 (racemic)	5.90	
CCOC(=O)[C@]1(c2ccccc2)N=C(c2ccc(Br)cc2)N(Cc2ccccc2)[C@@H]1c1ccccc1 (racemic)	5.50	
CCOC(=O)[C@]1(c2ccccc2)N=C(c2ccccc2)N(S(=O)(=O)c2ccc(C)cc2)[C@@H]1c1ccccc1	< 5.00	

SMILES	pIC50 [1]	other results
CCOC(=O)[C@]1(c2ccccc2)N=C(c2ccc(OC)cc2)N(Cc2ccccc2)[C@@H]1c1ccc(C(N)=O)cc1 (racemic)	< 5.00	
CCOC(=O)[C@]1(c2ccccc2)N=C(c2ccccc2)N(Cc2ccccc2)[C@@H]1c1ccc(NCc2ccccc2)cc1 (racemic)	6.33	
CCOC(=O)[C@]1(c2ccccc2)N=C(c2ccc(OC)cc2)N(Cc2ccccc2)[C@@H]1c1ccc(NC(=O)c2ccccc2)cc1 (racemic)	5.84	
CCOC(=O)[C@]1(c2ccccc2)N=C(c2ccc(OC)cc2)N(Cc2ccccc2)[C@@H]1c1ccc(NS(=O)(=O)Cc2ccccc2)cc1	5.97	
CCOC(=O)[C@]1(c2ccccc2)N=C(c2ccc(OC)cc2)N(Cc2ccccc2)[C@@H]1c1ccc(NCc2cc(OC)c(OC)c(OC)c2)cc1 (racemic)	6.43	viability at 10 µM (THP-1 [6]): 34%; viability at 10 µM (THP-1 [7]): 24%
CCOC(=O)[C@]1(c2ccccc2)N=C(c2ccccc2)N(Cc2ccccc2)[C@@H]1c1ccco1	5.21	
CCOC(=O)[C@]1(c2ccccc2)N=C(c2ccc(OC)cc2)N(Cc2ccccc2)[C@@H]1c1ccc(NCc2ccc(O)cc2)cc1 (racemic)	6.27	viability at 10 µM (THP-1 [6]): 36%; viability at 10 µM (THP-1 [7]): 23%
c1ccc(CN2CCN=C2c2ccccc2)cc1	< 5.00	pIC50 [2]: < 5.00
CCOC(=O)[C@]1(c2ccccc2)N=C(c2ccccc2)N(Cc2ccc(Cl)cc2)[C@@H]1c1ccccc1	5.69	solubility [8]: < 500 µg/mL
CCOC(=O)[C@]1(c2ccccc2)N=C(c2ccccc2)N(Cc2ccccc2)[C@@H]1c1ccccc1	5.59	Activity (THP-1 [6]): Active; inhibition (Homo sapiens [10]): Active; solubility [8]: 1910 µg/mL (≈ 4150 µM); pIC50 [2]: 5.60
CCOC(=O)[C@]1(c2ccccc2)N=C(c2ccc(OC)cc2)N(Cc2ccccc2)[C@@H]1c1ccc(C#N)cc1 (racemic)	< 5.00	
CCOC(=O)[C@]1(c2ccccc2)N=C(c2ccc(OC)cc2)N(Cc2ccccc2)[C@@H]1c1ccc(NS(=O)(=O)C2CC2)cc1 (racemic)	6.04	
NC(=O)[C@]1(c2ccccc2)N=C(c2ccccc2)N(Cc2ccccc2)[C@@H]1c1ccccc1	< 5.00	pIC50 [2]: < 4.70
CCOC(=O)[C@]1(c2ccccc2)N=C(c2ccccc2)N(Cc2ccccc2)[C@@H]1c1ccc(SC)cc1 (racemic)	5.56	
CCOC(=O)[C@]1(c2ccccc2)N=C(c2ccccc2)N[C@@H]1c1ccccc1	< 5.00	
CCOC(=O)[C@]1(c2ccccc2)N=C(c2ccccc2)N(Cc2ccccc2)[C@@H]1c1ccc(NS(=O)(=O)c2ccccc2)cc1 (racemic)	5.97	
CCOC(=O)[C@]1(c2ccccc2)N=C(c2ccccc2)N(Cc2ccccc2)[C@@H]1c1ccncc1	< 5.00	
CCOC(=O)[C@]1(c2ccccc2)N=C(c2ccccc2)N(Cc2ccc(F)cc2)[C@@H]1c1ccccc1	5.43	
CCOC(=O)[C@]1(c2ccccc2)N=C(c2ccc(OC)cc2)N(Cc2ccccc2)[C@@H]1c1ccc(NS(=O)(=O)N(C)C)cc1 (racemic)	5.91	
c1ccc(CN2C(c3ccccc3)=N[C@@H](c3ccccc3)[C@H]2c2ccccc2)cc1	< 5.00	pIC50 [2]: < 5.00
CCOC(=O)[C@]1(c2ccccc2)N=C(c2ccc(OC)cc2)N(Cc2ccccc2)[C@@H]1c1ccc(NS(=O)(=O)c2ccccc2)cc1 (racemic)	6.24	
c1ccc(CN2C(c3ccccc3)=N[C@H](c3ccccc3)[C@H]2c2ccccc2)cc1	5.85	pIC50 [2]: 5.34
O=C(OCc1ccccc1)[C@]1(c2ccccc2)N=C(c2ccccc2)N(Cc2ccccc2)[C@@H]1c1ccccc1	5.62	pIC50 [2]: 5.46

Reference: ChEMBL document CHEMBL2406988, “Inhibition of the human proteasome by imidazoline scaffolds” (J Med Chem, 2013)
